Values after ≈ are worked out from the molar mass of the structure shown.
How the values were obtained:
[1] = system: Mycobacterium tuberculosis; test: Antimycobacterial activity against Mycobacterium tuberculosis H37Rv ATCC 27294 after 3 to 28 days by twofold dilution method; format: functional
How it was run: (§1)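 Twofold agar dilution in Middlebrook 7H11 with 10% OADC; plates held at 37 °C for 3 or 28 days. MIC is the lowest concentration giving complete inhibition of visible mycobacterial growth. Rifampin, streptomycin and BM521 served as references.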

[2] = system: Mycobacterium tuberculosis; test: Antimycobacterial activity against Mycobacterium tuberculosis CIP 103471 after 3 to 28 days by twofold dilution method; format: functional; how it was run: as §1
[3] = Protection index, ratio of CC50 for Mycobacterium tuberculosis infected mouse J774A1 cells to MIC for Mycobacterium tuberculosis H37Rv ATCC 27294; format: functional, J774.A1
[4] = system: Mycobacterium tuberculosis; test: Antimycobacterial activity against Mycobacterium tuberculosis H37Rv ATCC 27294 infected in mouse J774A1 cells assessed as reduction of bacterial growth at 0.25 ug/ml after 6 days relative to untreated control; format: functional, J774.A1; parameters: scale not given: the % may be the effect or the level left
[5] = system: Mycobacterium tuberculosis; test: Antimycobacterial activity against Mycobacterium tuberculosis H37Rv ATCC 27294 infected in mouse J774A1 cells assessed as reduction of bacterial growth at 1 ug/ml after 6 days relative to untreated control; format: functional, J774.A1; parameters: scale not given: the % may be the effect or the level left
[6] = system: Mycobacterium tuberculosis; test: Antimycobacterial activity against Mycobacterium tuberculosis H37Rv ATCC 27294 infected in mouse J774A1 cells assessed as reduction of bacterial growth at 0.5 ug/ml after 6 days relative to untreated control; format: functional, J774.A1; parameters: scale not given: the % may be the effect or the level left
[7] = system: Mycobacterium tuberculosis; test: Antimycobacterial activity against Mycobacterium tuberculosis H37Rv ATCC 27294 infected in mouse J774A1 cells assessed as reduction of bacterial growth at 0.125 ug/ml after 6 days relative to untreated control; format: functional, J774.A1; parameters: scale not given: the % may be the effect or the level left

**Q.** For `COc1ccccc1-c1cc(CN2CCSCC2)c(C)n1-c1ccc(F)cc1`, which MIC [1] is on record?
**A.** > 16 µg/mL

**Q.** With `COc1ccc(-c2cc(CN3CCSCC3)c(C)n2-c2ccc(C(C)C)cc2)cc1` as the molecule, how does the MIC [2] read?
**A.** 0.25 µg/mL (≈ 0.594 µM)

**Q.** What about the PI [3] of the same molecule?
**A.** 40.88

**Q.** What about the MIC [1] of the same molecule?
**A.** 0.25 µg/mL (≈ 0.594 µM)

**Q.** With `CCc1ccc(-c2cc(CN3CCSCC3)c(C)n2-c2ccc(OC)cc2)cc1` as the molecule, how does the MIC [2] read?
**A.** 0.5 µg/mL (≈ 1.23 µM)

**Q.** What about the PI [3] of the same molecule?
**A.** 36.06

**Q.** What about the MIC [1] of the same molecule?
**A.** 0.5 µg/mL (≈ 1.23 µM)

**Q.** Which MIC [2] does the source give for `CSc1ccccc1-n1c(-c2ccc(F)cc2)cc(CN2CCSCC2)c1C` here?
**A.** 8 µg/mL (≈ 19.4 µM)

**Q.** What about the PI [3] of the same molecule?
**A.** 4.2

**Q.** What about the MIC [1] of the same molecule?
**A.** 8 µg/mL (≈ 19.4 µM)

**Q.** For `COc1ccc(-n2c(-c3ccc(F)cc3)cc(CN3CCSCC3)c2C)cc1`, which PI [3] is on record?
**A.** 5.32

**Q.** What about the MIC [1] of the same molecule?
**A.** 4 µg/mL (≈ 10.1 µM)

**Q.** For `CCc1ccc(-n2c(-c3ccc(SC)cc3)cc(CN3CCSCC3)c2C)cc1`, which MIC [2] is on record?
**A.** 0.25 µg/mL (≈ 0.591 µM)

**Q.** What about the PI [3] of the same molecule?
**A.** 68.72

**Q.** And the MIC [1]?
**A.** 0.25 µg/mL (≈ 0.591 µM)

**Q.** Which PI [3] does the source give for `Cc1c(CN2CCSCC2)cc(-c2ccc(F)cc2)n1-c1ccccc1C(F)(F)F` here?
**A.** 0.65

**Q.** What about the MIC [1] of the same molecule?
**A.** 4 µg/mL (≈ 9.21 µM)

**Q.** Which results are given for `Cc1c(CN2CCSCC2)cc(-c2ccc(C(F)(F)F)cc2)n1-c1ccc(F)cc1`?
**A.** PI [3]: 8.46; MIC [1]: 1 µg/mL (≈ 2.3 µM)

**Q.** For `COc1ccccc1-n1c(-c2ccc(F)cc2)cc(CN2CCSCC2)c1C`, which MIC [1] is on record?
**A.** > 16 µg/mL

**Q.** For `CSc1ccc(-c2cc(CN3CCSCC3)c(C)n2-c2ccc(F)cc2)cc1`, which Activity [4] is on record?
**A.** 99.02%

**Q.** What about the MIC [2] of the same molecule?
**A.** < 0.125 µg/mL

**Q.** And the PI [3]?
**A.** >1000

**Q.** And the MIC [1]?
**A.** 0.125 µg/mL (≈ 0.303 µM)

**Q.** What about the Activity [5] of the same molecule?
**A.** 99.81%

**Q.** And the Activity [6]?
**A.** 99.72%

**Q.** And the Activity [7]?
**A.** 96.12%

**Q.** Which Activity [4] does the source give for `CO[C@H]1/C=C/O[C@@]2(C)Oc3c(C)c(O)c4c(O)c(c(/C=N/N5CCN(C)CC5)c(O)c4c3C2=O)NC(=O)/C(C)=C\C=C\[C@H](C)[C@H](O)[C@@H](C)[C@@H](O)[C@@H](C)[C@H](OC(C)=O)[C@@H]1C` [RIFAMPIN] here?
**A.** 99.83%

**Q.** What about the MIC [2] of the same molecule?
**A.** 0.25 µg/mL (≈ 0.304 µM)

**Q.** What about the PI [3] of the same molecule?
**A.** 828.12

**Q.** And the MIC [1]?
**A.** 0.25 µg/mL (≈ 0.304 µM)

**Q.** What about the Activity [5] of the same molecule?
**A.** 99.97%

**Q.** What about the Activity [6] of the same molecule?
**A.** 99.93%

**Q.** What about the Activity [7] of the same molecule?
**A.** 96.59%

**Q.** Which results are given for `CCc1ccc(-n2c(-c3ccc(OC)cc3)cc(CN3CCSCC3)c2C)cc1`?
**A.** MIC [2]: 0.5 µg/mL (≈ 1.23 µM); PI [3]: 63.04; MIC [1]: 0.25 µg/mL (≈ 0.615 µM)

**Q.** For `Cc1c(CN2CCSCC2)cc(-c2ccccc2C(F)(F)F)n1-c1ccc(F)cc1`, which MIC [1] is on record?
**A.** > 16 µg/mL

**Q.** Which MIC [2] does the source give for `CSc1ccc(-c2cc(CN3CCSCC3)c(C)n2-c2ccc(C(C)C)cc2)cc1` here?
**A.** 0.5 µg/mL (≈ 1.14 µM)

**Q.** What about the PI [3] of the same molecule?
**A.** 286.24

**Q.** And the MIC [1]?
**A.** 0.125 µg/mL (≈ 0.286 µM)

**Q.** For `COc1ccc(-c2cc(CN3CCSCC3)c(C)n2-c2ccc(F)cc2)cc1`, which PI [3] is on record?
**A.** >480

**Q.** And the MIC [1]?
**A.** 0.25 µg/mL (≈ 0.63 µM)

**Q.** Which MIC [2] does the source give for `CCCc1ccc(-c2cc(CN3CCSCC3)c(C)n2-c2ccc(SC)cc2)cc1` here?
**A.** 0.5 µg/mL (≈ 1.14 µM)

**Q.** What about the PI [3] of the same molecule?
**A.** 359.68

**Q.** What about the MIC [1] of the same molecule?
**A.** 0.25 µg/mL (≈ 0.572 µM)

**Q.** Which MIC [2] does the source give for `CCCc1ccc(-c2cc(CN3CCSCC3)c(C)n2-c2ccc(OC)cc2)cc1` here?
**A.** 0.5 µg/mL (≈ 1.19 µM)

**Q.** What about the PI [3] of the same molecule?
**A.** >512

**Q.** And the MIC [1]?
**A.** 0.25 µg/mL (≈ 0.594 µM)

**Q.** For `COc1ccc(-c2cc(CN3CCSCC3)c(C)n2-c2ccc(C)cc2)cc1`, which MIC [2] is on record?
**A.** 0.5 µg/mL (≈ 1.27 µM)

**Q.** What about the PI [3] of the same molecule?
**A.** 46.2

**Q.** What about the MIC [1] of the same molecule?
**A.** 0.25 µg/mL (≈ 0.637 µM)

**Q.** With `CN[C@@H]1[C@H](O[C@H]2[C@H](O[C@H]3[C@H](O)[C@@H](O)[C@H](N=C(N)N)[C@@H](O)[C@@H]3N=C(N)N)O[C@@H](C)[C@]2(O)C=O)O[C@@H](CO)[C@H](O)[C@H]1O` [STREPTOMYCIN] as the molecule, how does the MIC [2] read?
**A.** 0.5 µg/mL (≈ 0.86 µM)

**Q.** And the PI [3]?
**A.** >2000

**Q.** What about the MIC [1] of the same molecule?
**A.** 0.5 µg/mL (≈ 0.86 µM)

**Q.** For `Cc1ccc(-c2cc(CN3CCSCC3)c(C)n2-c2ccc(F)cc2)cc1`, which MIC [2] is on record?
**A.** 0.125 µg/mL (≈ 0.328 µM)

**Q.** What about the PI [3] of the same molecule?
**A.** 272.16

**Q.** What about the MIC [1] of the same molecule?
**A.** 0.25 µg/mL (≈ 0.657 µM)

**Q.** Which results are given for `CSc1ccc(-n2c(-c3ccc(C(C)C)cc3)cc(CN3CCSCC3)c2C)cc1`?
**A.** MIC [2]: 0.5 µg/mL (≈ 1.14 µM); PI [3]: 229.9; MIC [1]: 0.5 µg/mL (≈ 1.14 µM)

**Q.** For `CSc1ccccc1-c1cc(CN2CCSCC2)c(C)n1-c1ccc(F)cc1`, which MIC [2] is on record?
**A.** 16 µg/mL (≈ 38.8 µM)

**Q.** What about the PI [3] of the same molecule?
**A.** 1.39

**Q.** And the MIC [1]?
**A.** 16 µg/mL (≈ 38.8 µM)

**Q.** Which MIC [2] does the source give for `CSc1ccc(-n2c(-c3ccc(F)cc3)cc(CN3CCSCC3)c2C)cc1` here?
**A.** 1 µg/mL (≈ 2.42 µM)

**Q.** And the PI [3]?
**A.** >128

**Q.** What about the MIC [1] of the same molecule?
**A.** 1 µg/mL (≈ 2.42 µM)

**Q.** For `CCCc1ccc(-n2c(-c3ccc(SC)cc3)cc(CN3CCSCC3)c2C)cc1`, which MIC [2] is on record?
**A.** 0.5 µg/mL (≈ 1.14 µM)

**Q.** What about the PI [3] of the same molecule?
**A.** 202

**Q.** What about the MIC [1] of the same molecule?
**A.** 0.125 µg/mL (≈ 0.286 µM)

**Q.** With `CSc1ccc(-n2c(-c3ccc(C)cc3)cc(CN3CCSCC3)c2C)cc1` as the molecule, how does the MIC [2] read?
**A.** 1 µg/mL (≈ 2.45 µM)

**Q.** What about the PI [3] of the same molecule?
**A.** 69.06

**Q.** What about the MIC [1] of the same molecule?
**A.** 1 µg/mL (≈ 2.45 µM)

**Q.** Which MIC [2] does the source give for `CCc1ccc(-c2cc(CN3CCSCC3)c(C)n2-c2ccc(SC)cc2)cc1` here?
**A.** 1 µg/mL (≈ 2.37 µM)

**Q.** And the PI [3]?
**A.** 102.96

**Q.** And the MIC [1]?
**A.** 0.25 µg/mL (≈ 0.591 µM)

**Q.** What does the source list for `COc1ccc(-n2c(-c3ccc(C(C)C)cc3)cc(CN3CCSCC3)c2C)cc1`?
**A.** MIC [2]: 0.5 µg/mL (≈ 1.19 µM); PI [3]: 9.76; MIC [1]: 0.5 µg/mL (≈ 1.19 µM)

**Q.** For `CCCc1ccc(-n2c(-c3ccc(OC)cc3)cc(CN3CCSCC3)c2C)cc1`, which MIC [2] is on record?
**A.** 0.25 µg/mL (≈ 0.594 µM)

**Q.** What about the PI [3] of the same molecule?
**A.** 49.12

**Q.** And the MIC [1]?
**A.** 0.25 µg/mL (≈ 0.594 µM)

**Q.** For `Cc1c(CN2CCSCC2)cc(-c2ccc(F)cc2)n1-c1ccc(C(F)(F)F)cc1`, which PI [3] is on record?
**A.** 0.29

**Q.** And the MIC [1]?
**A.** 8 µg/mL (≈ 18.4 µM)

**Q.** Which MIC [2] does the source give for `COc1ccc(-n2c(-c3ccc(C)cc3)cc(CN3CCSCC3)c2C)cc1` here?
**A.** 1 µg/mL (≈ 2.55 µM)

**Q.** And the PI [3]?
**A.** 6.57

**Q.** What about the MIC [1] of the same molecule?
**A.** 2 µg/mL (≈ 5.09 µM)

**Q.** Which MIC [2] does the source give for `CSc1ccc(-c2cc(CN3CCSCC3)c(C)n2-c2ccc(C)cc2)cc1` here?
**A.** 0.25 µg/mL (≈ 0.612 µM)

**Q.** What about the PI [3] of the same molecule?
**A.** 73.6

**Q.** And the MIC [1]?
**A.** 0.25 µg/mL (≈ 0.612 µM)

— ChEMBL document CHEMBL1275336, “Identification of a novel pyrrole derivative endowed with antimycobacterial activity and protection index comparable to that of the current antitubercular drugs streptomycin and rifampin” (Bioorg Med Chem, 2010)
